High-throughput results deposited in PubChem by several laboratories.
SMARCA2 activ: activators of SMARCA2 function. MG213 cells, MMTV-luciferase reporter, dexamethasone, overnight. activation, % at 9.1 µM. hit rate 1% among 370,000. AID 652017; in the data active means activation above about 7.8%;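 further: 0% = vehicle wells and 100% = reference activator wells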
MC4R antag cAMP: antagonists of human melanocortin 4 receptor (MC4R); AID 540295; inhibition, % at 6.5 µM; hit rate 0.48% among 360,000; MC4R-expressing cells, MTII-stimulated cAMP, LANCE TR-FRET;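 active means inhibition above its plate's cutoff, the mean of tested wells on that plate plus 3 SD, cut at about 29% in these data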;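 further: 0% = Melanotan II alone and 100% = Melanotan II plus saturating MCL0020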
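Assay system: U2OS cells stably expressing human melanocortin 4 receptor (MC4R) / Dosing: 6.5 µM / Timing: compound 30 min, challenge 1 h, detection 1 h / Measured by: Eu-cAMP/anti-cAMP TR-FRET, emission 671 nm / Replicates: singlicate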
ATG4B inhibitor: blocks human ATG4B protease cleavage of LC3 substrate; ATG4B cleavage of LC3-PLA2, NBD-HPC fluorescence, 1 h; inhibition, % at 8.33 µM; AID 504462; hit rate 0.51% among 340,000; Q9Y4P1; in the data active means inhibition above about 40%
Target sequence (Q9Y4P1 whole entry, looked up): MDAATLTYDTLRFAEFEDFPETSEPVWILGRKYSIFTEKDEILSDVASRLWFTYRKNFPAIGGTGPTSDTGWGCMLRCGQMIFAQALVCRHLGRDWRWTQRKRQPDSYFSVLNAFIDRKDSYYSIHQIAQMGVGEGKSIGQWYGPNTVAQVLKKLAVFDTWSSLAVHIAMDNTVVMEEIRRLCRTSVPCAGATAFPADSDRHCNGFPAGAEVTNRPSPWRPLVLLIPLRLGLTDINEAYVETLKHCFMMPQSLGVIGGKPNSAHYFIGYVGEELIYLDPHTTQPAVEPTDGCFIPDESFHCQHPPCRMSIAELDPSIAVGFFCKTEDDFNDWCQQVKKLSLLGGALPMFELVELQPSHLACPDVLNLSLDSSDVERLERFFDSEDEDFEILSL
MC4R barr agon: human MC4R agonism via beta-arrestin; U2OS MC4R beta-arrestin complementation, luminescence; percent of melanotan II response, DMSO zero; hit rate 0.98% among 360,000; activation, % at 8.9 µM; P32245;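 active means activation above a per-plate cutoff, the mean activation of sample wells on that plate plus 3 SD, cut at about 8% in these data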
MPTP inh: permeability transition pore inhibition | isolated mouse mitochondria, Ca2+ swelling absorbance, 30 min | AID 602449 | inhibition, % at 10 µM | hit rate 1.4% among 360,000;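 active means inhibition of 50% or more, scaled per plate between neutral and stimulator controls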;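 further: 0% = DMSO wells given calcium and 100% = 1 mM EGTA wells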
Numbers without * were called inactive; / = not tested or not shown. Sampled rows, rich in hits. Any-hit rate of the full collection: about 4.1%.

SMILES	SMARCA2 activ	MC4R antag cAMP	ATG4B inhibitor	MC4R barr agon	MPTP inh
CC(=O)N1CCN(C(=O)c2ccc(CNC(=O)c3cccc(Br)c3)cc2)CC1	1	/	/	/	/
O=C(Cc1cccs1)NCc1cccs1	/	10	1	-1	-1
O=C(c1ccco1)n1c(=S)nc2ccccn21	7.9*	5	-9	0	1
CCOC(=O)CSc1nc(N)c(C#N)c(-c2ccc(OCC)cc2)c1C#N	-1	23	-3	9.4*	0
COc1ccc(-c2nnc(SCC(=O)NN=C(C)c3cccc4ccccc34)n2-c2ccccc2)cc1	-3	/	/	/	/
COC(=O)CC#C[C@H](C)[C@@H](NS(=O)(=O)c1ccc([N+](=O)[O-])cc1)C(C)(C)C	-5	/	/	/	/
Cc1nn(C)c2ncc(C(=O)c3cc(F)ccc3O)cc12	1	13	-8	2	0
COC(=O)c1sc2ncccc2c1OCc1c(Cl)cccc1Cl	3	-1	0	20*	5
O=C(OCn1ncc(Cl)c(Cl)c1=O)c1ccc(C(F)(F)F)cc1	6	33*	-6	1	-1
Cc1ccc(C)c(NC(=S)NC(NC(=O)Cc2ccccc2)C(Cl)(Cl)Cl)c1 (stereo not given)	-1	17	4	-1	1
COC(=O)C(=N/Nc1ccccc1C(=O)OC)/C(C)=N/O	-6	-1	-1	8.8*	0
CCCCCCCCN1C(=O)[C@@H](CC(=O)NCc2cccs2)C[C@@]2(C(=O)OC)C1=C[C@H](COCc1ccccc1)O[C@@H]2C	-2	/	/	/	/
CN(C)c1cc(N/N=C\c2ccccc2)nc(N(C)C)n1	-3	13	5	8.5*	1
O=C(NN1C(=O)/C(=C/C=C/c2ccco2)SC1=S)c1ccccc1O	-2	9	70*	-1	4
COc1ccc(C(C(=O)NC2CCCCC2)N(C(=O)CCl)c2cccc(Cl)c2)cc1 (stereo not given)	-2	1	7	25*	0
COc1ccc(C(C(=O)NC2CCCCC2)N(C(=O)CCl)c2ccc(C)cc2)cc1 (stereo not given)	-11	6	-2	18*	2
O=C(Cc1ncc(C(F)(F)F)cc1Cl)NCCc1ccccn1	7.9*	17	-8	-2	-2
C=CCn1c(SCC(=O)Nc2ccccc2-c2ccccc2)nnc1-c1ccccc1	-6	/	/	/	/
O=C(O)c1ccccc1OC(C(=O)Nc1cc(Cl)cc(Cl)c1)c1ccccc1 (stereo not given)	0	2	-8	9.3*	20
O=C(OC12CCCN(C1)/C(=C/c1ccc(Cl)cc1)C2)c1ccno1 (stereo not given)	-3	/	/	/	/
COc1ccc(-c2cc(-c3nnc(SCC(=O)N4CCOCC4)n3N)[nH]n2)cc1	0	/	/	/	/
CC(C)N(C(=O)[C@H]1C[C@H](CC(=O)NCc2ccco2)C(=O)N2CCc3c([nH]c4cc(CCC(=O)N(C)C)ccc34)[C@]12C)C(C)C	7.9*	3	-11	-1	-2
OC(COC(c1ccc(F)cc1)c1ccc(F)cc1)CN1CCCC(C(F)(F)F)C1 (stereo not given)	-1	21	0	4	1
COc1cccc(-c2nnc(Nc3nc4c(F)cccc4s3)o2)c1	3	23	0	0	49
O=CN1CCN(C(=O)C2CCN(c3ncnc4c3sc3cccc(F)c34)CC2)CC1	-4	/	/	/	/
SMILES	SMARCA2 activ	MC4R antag cAMP	ATG4B inhibitor	MC4R barr agon	MPTP inh
COc1ccc(CNC(=O)COC(=O)/C=C/c2cccc(Cl)c2)cc1	1	12	2	8.3*	0
c1ccc(Nc2nnc(-c3ccc4c(c3)OCO4)o2)cc1	4	/	/	/	/
COc1cccc2sc(NN)nc12	-1	-5	1	-2	0
COC(=O)[C@]12C[C@H](CC(=O)NCc3ccc(C)o3)C(=O)N(Cc3ccco3)C1=C[C@H](C(C)(C)C)O[C@@H]2C	-1	/	/	/	/
O=C(CSc1nnc2ccc(-c3ccc(F)cc3)nn12)N1CCCC1	-3	33*	-4	3	1
Cc1ccc(/C=N\NC(=O)c2cc(OCC(F)(F)F)ccc2OCC(F)(F)F)cc1	0	-2	16	14*	0
O=C(COC(=O)c1ccc2ccccc2n1)Nc1ncc(C(F)(F)F)cc1Cl	0	16	3	-1	-2
COc1ccc(C(=O)NC(=S)Nc2ccccc2[N+](=O)[O-])cc1OC	-5	-5	-9	-1	1
C=CCOc1ccccc1CN(C(=O)CCl)c1ccc2c(c1)OCO2	-8	9	15	15*	0
COc1ccc(CN(C)C(C#Cc2ccccc2)Cc2ccccc2)c(OC)c1 (stereo not given)	-3	/	/	/	/
CC(C)c1c(C(=O)N/N=C/c2ccc(OCc3ccc(F)cc3)cc2)nnn1-c1nonc1N	-1	13	3	3	1
Cc1ccc2nc(-c3ccco3)c(Cc3ccccc3C(F)(F)F)n2c1	-2	/	/	/	/
COCCCNc1ccn2nc(-c3ccc(OCCN4CCOCC4)cc3)cc2n1	7.9*	6	/	-1	1
Nc1cc2ccccc2cc1NS(=O)(=O)N1CCCCC1	-2	/	/	/	/
Cc1cc2[nH]c3c4ccccc4nc(C)c3c2cc1C	-8	15	-8	24*	14
FC(F)(F)c1ccc(N2CCN(Cc3ccc4c(c3)OCO4)CC2)nc1	-4	2	-2	9.2*	1
CN(C)c1ccc(-c2nn3c(-c4ccco4)nnc3s2)cc1	4	/	/	/	/
Clc1cc(Cl)cc(Nc2ncnc(-n3cccc3)n2)c1	-3	11	-4	9.0*	15
O=C(O)CCCN1C(=O)/C(=C/C=C/c2ccco2)SC1=S	-4	3	52*	-2	2
Cc1ccc(-n2sc3cc(F)ccc3c2=O)c(C)c1	-3	-3	/	8.8*	8
Cc1ccc(S(=O)(=O)c2nc(S(C)(=O)=O)sc2N2CCCCCC2)cc1	-3	-5	3	1	0
CCc1nnc(NC(=O)c2sc3nc4c(cc3c2N)CCCCC4)s1	6	21	3	0	1
CN(C)c1ccc(/C=N/NC(=O)c2nnn(-c3nonc3N)c2CN(C)c2ccccc2)cc1	-2	11	3	8.5*	1
O=C(NC1CCCCN(Cc2ccc(Cl)cc2)C1=O)c1cccc(F)c1 (stereo not given)	-2	/	/	/	/
CC(C)(C)NC(=O)CSc1nc(-c2ccccc2)c(-c2ccccc2)[nH]1	3	14	16	8.8*	1
